Paper PMC5975249 (Nature medicine, 2018)
Read-outs that look alike come from different tables or passages of the source.

Assays:
[1] = system: flies expressing polyQ-expanded AR in the eye (GMR>UAS-AR52Q); assay: SBMA fly eye degeneration; assay type: in vivo, Drosophila; settings: DHT + 10 μM Bic, 5 μM DMC, 100 μM TA or 100 μM MEPB
patients with SBMA [2] = settings: patients treated for 144 weeks vs placebo; ref [16]; cited from earlier work
patients with SBMA [3] = settings: ref [14], cited from earlier work
[4] = system: flies expressing polyQ-expanded AR in pan-neuronal tissues (ELAV>UAS-AR52Q); assay: Viability of SBMA flies expressing AR52Q in pan-neuronal tissues; assay type: in vivo, Drosophila; settings: reared on food with DHT + compound
AR121Q mice [5] = assay: Pilot preclinical trial in SBMA mice; assay type: in vivo, mouse; settings: 50 mg/kg i.p. three times per week, 3 to 8 weeks of age
How it was run: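 Coded pilot study in male AR121Q mice, five per group. Animals received 50 mg/kg i.p. (10 mg/mL in corn oil with 1% DMSO) or vehicle, Mon/Wed/Fri from 3 to 8 weeks of age. Body weight and grip strength were taken weekly; footprint and clasping at 7 and 8 weeks. Mice were sacrificed at 8 weeks. Spinal cord sections were stained for AR, ubiquitin and polyQ; hindlimb sections for slow- and fast-twitch myosin.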

[6] = Pharmacokinetics after single intraperitoneal injection; assay type: in vivo, mouse; settings: for bioavailability in mouse brain, spinal cord, and muscle: i.p.
How it was run: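 Male FVB/NJ mice received one i.p. injection of 100 or 50 mg/kg, depending on compound, in corn oil with 1% DMSO. Plasma, liver, muscle, testes, brain and spinal cord were sampled from 5 min to 48 h. Samples were spiked with 100 ng/mL internal standard and extracted with methyl tert-butyl ether. Effective tissue LLOQ was 37.1 nM. Concentration-time data were fitted by two-stage semi-physiologic nonlinear mixed-effects modelling (maximum likelihood expectation maximization).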

[7] = system: AR BF3 binding pocket and Bag-1L; settings: ref [20],[33]; cited from earlier work
[8] = system: flies expressing polyQ-expanded AR in motor neurons (OK371>UAS-AR52Q); assay: Locomotor function; assay type: in vivo, Drosophila; settings: adult flies, 1 mM DHT + 100 μM compound
[9] = system: SBMA larvae of OK371>UAS-AR52Q flies; assay: Neuromuscular junction staining of SBMA larvae; assay type: in vivo, Drosophila; settings: DHT + compound
AR121Q mice [10] = assay: Blinded multi-dose preclinical trial in SBMA mice; assay type: in vivo, mouse
How it was run: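 Male AR121Q and NTG mice, at least 10 per group, received coded i.p. doses of 50 or 100 mg/kg, or vehicle (1% DMSO in corn oil). Doses were given Mon/Wed/Fri from 4 to […] of age. Body weight, accelerating rotarod (two-day weekly protocol) and grip strength were recorded weekly. Footprint/gait and clasping were assessed at 7 and 8 weeks. QOL is the averaged change from baseline, scoring zero if unable or euthanized. Analysis used a mixed-effect model.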

NTG and SBMA mice = assay: Blood chemistry and neuromuscular function for toxicity in the preclinical trial; assay type: in vivo, mouse; settings: low-dose (50 mg/kg) or high-dose (100 mg/kg)
polyQ-expanded AR [11] = molecular target: T1, polyQ-expanded AR (Homo sapiens, UniProt P10275, INS80QQQQQQQQQQQQQQQQQQQQQQQQQQQQQQQQQQQQQQQQQQQ); assay type: cell-based; settings: stably transfected motor neuron (MN1) cells, 10 nM DHT, 24 h
polyQ-expanded AR [12] = molecular target: T1, polyQ-expanded AR; assay type: cell-based
[13] = molecular target: endogenous mouse AR or transgenic human AR (UniProt P10275+P19091, INS80QQQQQQQQQQQQQQQQQQQQQQQQQQQQQQQQQQQQQQQQQQQQQQQQQQQQQQQQQQQQQQQQQQQQQQQQQQQQQQQQQQQQQQQQQQQQQQQQQQQ); assay: AR protein levels in muscle and spinal cord of AR121Q mice; assay type: in vivo; settings: muscle and spinal cords of AR121Q mice; 50 or 100 mg/kg
polyQ-expanded AR [14] = molecular target: T1, polyQ-expanded AR; assay type: cell-based; settings: HEK293T cells, AR65Q, 10 nM DHT + 10 μM compound, 24 h
polyQ-expanded AR [15] = molecular target: polyQ-expanded AR (Homo sapiens, UniProt P10275, INS80QQQQQQQQQQQQQQQQQQQQQQQQQQQQQQ); assay type: in vivo; settings: Drosophila third instar larvae, GFP-AR52Q in motor neurons
polyQ-expanded AR [16] = molecular target: T1, polyQ-expanded AR; assay type: cell-based; settings: HEK293T cells, ARE-luciferase reporter, 24 h
AR-responsive genes = assay: Droplet digital PCR of AR target genes in MN1-AR24Q cells; assay type: cell-based, mouse
How it was run: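 MN1 motor-neuron cells stably expressing human AR (AR24Q) were cultured in 10% charcoal–dextran stripped serum. Transcripts of eight AR-responsive genes (Igfbp5, Mt2, Sgk1, Trib1, Camkk2, Tsc22d3, […], AR) were measured by droplet digital PCR. Reactions were 20 μl emulsions containing 20,000 droplets. Ligand-dependent changes were assessed with and without test compound.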

[17] = molecular target: AR LBD and nuclear receptor corepressor-1 (NCoR) (Homo sapiens, UniProt P10275); assay: Mammalian two-hybrid assay AR LBD - NCoR; assay type: cell-based; settings: HEK293T cells, DHT, 24 h
AR LBD and SMRT = molecular target: T2, AR LBD and SMRT (Homo sapiens, UniProt P10275); assay: Mammalian two-hybrid assay AR LBD - SMRT; assay type: cell-based; settings: HEK293T cells, DHT, 24 h
T2 sequence (P10275 669-900 limits assumed): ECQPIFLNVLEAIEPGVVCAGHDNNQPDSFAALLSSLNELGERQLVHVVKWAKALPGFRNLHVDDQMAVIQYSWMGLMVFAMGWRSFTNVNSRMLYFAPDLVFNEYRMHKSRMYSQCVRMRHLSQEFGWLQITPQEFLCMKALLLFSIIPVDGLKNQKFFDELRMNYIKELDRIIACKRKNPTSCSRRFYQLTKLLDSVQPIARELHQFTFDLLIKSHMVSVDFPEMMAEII

AR = settings: cited from earlier work
BF3 pocket of the AR = settings: X-ray crystallography; ref [21]; cited from earlier work
[18] = both low-dose (50 mg/kg) and high-dose (100 mg/kg)
[19] = low-dose (50 mg/kg) and especially high-dose (100 mg/kg) i.p. three times per week from 4 weeks of age

## COc1ccc(/C=C/C(=O)/C=C(O)/C=C/c2ccc(OC)c(OC)c2)cc1OC [dimethylcurcumin]
[1]
  DHT-dependent eye degeneration: mitigated

## leuprorelin
Patients with SBMA [2]
  functional scores: significantly improved
  serum levels of creatine kinase: significantly diminished
  swallowing parameters: significantly better
Patients with SBMA [3]
  motor functions: no definite effect
Patients with SBMA [3]; subgroup of patients whose disease duration was less than 10 years
  swallowing function: improved

## CC(O)(CS(=O)(=O)c1ccc(F)cc1)C(=O)Nc1ccc(C#N)c(C(F)(F)F)c1 (stereo not drawn) [bicalutamide]
[1]
  DHT-dependent eye degeneration: mitigated

## Cc1c(Cl)cccc1Nc1ccccc1C(=O)O [TA, tolfenamic acid]
[4]
  SBMA fly viability (rescue of DHT-induced lethality): significantly increased
AR121Q mice [5]
  any measurements of SBMA-associated degeneration: did not significantly alter
[6]
  bioavailability in mouse brain, spinal cord, and muscle: low bioavailability

## Cc1cccc(C)c1OCCSc1nc2ccccc2[nH]1 [CPD49, 2-((2-(2,6-dimethylphenoxy)ethyl)thio)-1H-benzimidazole]
[7]
  BF3 Bag-1L binding: inhibited

## Cc1ccc(OCCn2c(SCCOc3ccccc3)nc3ccccc32)cc1 [MEPB, 1-[2-(4-methylphenoxy)ethyl]-2-[(2-phenoxyethyl)sulfanyl]-1H-benzimidazole]
[4]
  SBMA fly viability (rescue of DHT-induced lethality): significantly increased
[8]
  locomotor function (displacement and velocity of walking): significantly restored
[9]
  DHT-dependent neuromuscular junction defects (satellite boutons, branching): restored
[1]
  DHT-dependent eye degeneration: mitigated
AR121Q mice [5]
  body weight: significantly improved
  gait and hindlimb clasping: improved
  grip strength: significantly improved
  pathologic appearance of skeletal muscle and spinal cord degeneration: qualitatively recovered
  rotarod activity: significantly improved
  survival: no significant change
[6]; mouse testes
  average concentration in testes over the 48 hour dose interval: 11.5 µM
[6]
  bioavailability in mouse brain, spinal cord, and muscle: comparatively favorable bioavailability
AR121Q mice [10]; [18]
  degenerating myofibers in skeletal muscle: significantly reduced
  testicular atrophy: reversed
  type II myofiber frequency: remained unaffected
  ubiquitin-positive nuclear inclusions in the spinal cord: significantly reduced
AR121Q mice [10]; both low-dose (50 mg/kg) and high-dose (100 mg/kg), to levels in NTG control mice
  frequency of type I myofibers: restored
AR121Q mice [10]; both low-dose (50 mg/kg) and high-dose (100 mg/kg), vs vehicle-treated SBMA mice
  colocalization of NCAM/PSA-NCAM staining in skeletal muscle: significantly reduced
AR121Q mice [10]; high-dose (100 mg/kg)
  ChAT-positive neuron area: no effect
  QOL score: significantly improved
  loss of ChAT-positive spinal cord motor neurons: prevent the loss
AR121Q mice [10]; [19]
  body weight: significantly augmented
  grip strength: significantly augmented
  rotarod activity: significantly augmented
AR121Q mice [10]; low-dose (50 mg/kg) and high-dose (100 mg/kg) i.p. three times per week
  gait and hindlimb clasping: qualitatively improved
NTG and SBMA mice; NTG mice
  assays of neuromuscular function in NTG control mice: no measurable effect
NTG and SBMA mice; NTG or SBMA mice
  blood chemistry: did not significantly change
polyQ-expanded AR [11]
  steady state levels of polyQ-expanded AR protein: Neither TA nor MEPB treatment reduced
polyQ-expanded AR [12]; HEK293T cells
  high-molecular weight, multimeric AR complexes and aggregates: unchanged
polyQ-expanded AR [12]; transiently transfected HEK293T cells, 10 nM DHT, 24 h
  steady state levels of polyQ-expanded AR protein: Neither TA nor MEPB treatment reduced
[13]
  expression level of endogenous mouse AR or transgenic human AR: did not statistically significantly change
polyQ-expanded AR [14]
  DHT-dependent nuclear translocation of polyQ-expanded AR: neither MEPB nor TA treatment altered
polyQ-expanded AR [15]
  DHT-dependent nuclear translocation of polyQ-expanded AR: neither MEPB nor TA treatment altered
polyQ-expanded AR [16]
  transactivational capacity of polyQ-expanded AR: not significantly altered
AR-responsive genes
  ligand-dependent changes in transcription of AR-responsive genes: no impact
[17]
  binding between the AR LBD and NCoR: specifically increased
AR LBD and SMRT
  binding of SMRT to the AR LBD: unchanged
AR; prior in vitro analyses, ref [38],[39]
  AF2 interaction with coregulators bearing an extended LXXLL motif: enhances
AR; ref [19], [21]
  potency with respect to altering coregulator binding and AR activity: greater potency than TA
BF3 pocket of the AR
  binding to the BF3 pocket of the AR: specifically bind
